KCNK9 inh = KCNK9 potassium channel inhibitors, primary screen, HEK293 cells, thallium flux | Potassium channel subfamily K member 9 (Homo sapiens), Q9NPC2 | 310,000 compounds, 1.2% hits | AID 488922, 2010 | B-score at 10 µM | FluxOR thallium flux fluorescence; hits give low values;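 active = ratio B-score over 3 SD below the library mean, with starting fluorescence within 5 SD of its mean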;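 note: negative B-score means less thallium flux so channel inhibition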
Target sequence (Q9NPC2 whole entry, looked up): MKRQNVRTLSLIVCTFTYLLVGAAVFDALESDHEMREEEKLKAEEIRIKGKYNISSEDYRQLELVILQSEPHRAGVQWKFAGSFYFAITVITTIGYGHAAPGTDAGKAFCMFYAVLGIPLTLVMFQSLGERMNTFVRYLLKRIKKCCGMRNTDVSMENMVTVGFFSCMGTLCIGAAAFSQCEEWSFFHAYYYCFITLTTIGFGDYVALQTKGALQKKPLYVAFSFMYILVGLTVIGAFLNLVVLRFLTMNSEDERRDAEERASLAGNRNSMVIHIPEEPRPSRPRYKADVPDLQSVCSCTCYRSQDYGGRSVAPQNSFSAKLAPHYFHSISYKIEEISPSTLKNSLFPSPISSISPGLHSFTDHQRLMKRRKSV
hERG rescue = hERG rescue from dofetilide block, primary screen, cell-based, CHO-hERG, FluxOR thallium flux, dofetilide IC70; Voltage-gated inwardly rectifying potassium channel KCNH2 (Homo sapiens), Q12809; dofetilide IC70 present; activation (rescue from dofetilide block), less the hit threshold, % at 10 µM; 310,000 compounds, 0.51% hits;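 active = activation above the mean of controls blocked by dofetilide plus 5 SD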;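 note: thallium influx through hERG after potassium depolarization seen as dye fluorescence rise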
KCNQ1 block = inhibitors of human KCNQ1 channel, primary screen, cell-based, thallium flux, high-throughput. Potassium voltage-gated channel subfamily KQT member 1 (Homo sapiens), P51787. CHO-K1 KCNQ1, FluxOR thallium flux fluorescence; hits give high values. B-score at 10 µM. 310,000 compounds, 1.3% hits. AID 2642, 2010;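 active = compounds whose thallium flux B-score, printed positive for inhibition, exceeds three library SD while starting fluorescence stays within three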;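 note: channel opened by potassium depolarization with thallium stimulus after 20 min compound exposure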
KCNQ1 act = potentiators or activators of KCNQ1 channel, primary screen, cell-based, thallium flux, high-throughput. Potassium voltage-gated channel subfamily KQT member 1 (Homo sapiens), P51787. CHO-K1 KCNQ1, thallium flux FluxOR fluorescence; hits give high values. AID 2648, 2010. 310,000 compounds, 0.35% hits. B-score at 10 µM;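 active = fluorescence ratio B-score, a plate-corrected score, at least three library SD, with initial intensity B-score within 5 SD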
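Test system: CHO-K1 cells stably expressing KCNQ1 / Medium: assay buffer / Also added: depolarizing K+/Tl+ stimulus, K2SO4 and Tl2SO4 each 12.5 mM in 5x stock / Incubation: 90 min dye loading and 20 min compound exposure, both at room temperature / Signal: thallium influx via FluxOR fluorescence, kinetic imaging / Evaluation: B score of baseline-normalized fluorescence ratio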
KCNK3 inh = human KCNK3 channel inhibitors, primary screen, CHO cells, FluxOR thallium flux, B-score | Potassium channel subfamily K member 3 (Homo sapiens), O14649 | FluxOR fluorescence; hits give low values | B-score at 10 µM | 340,000 compounds, 0.84% hits;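 active = B-score under library mean minus 4 SD, starting fluorescence ratio at most library mean plus 5 SD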;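 note: more negative B-score means stronger inhibition of thallium flux through KCNK3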
KCC2 mod = KCC2 cotransporter modulators, thallium flux, primary screen, cell-based, HEK293 KCC2, FluoZin-2 fluorescence, MLSMR | Solute carrier family 12 member 5 (Homo sapiens), Q9H2X9 | KCC2 cells, thallium flux FluoZin-2 fluorescence | B-score of Tl+ flux slope (higher = more flux/activation; lower = inhibition) at 10 µM | 190,000 compounds, 2.2% hits | AID 1456, 2008;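 active = thallium flux slope and its plate-corrected score both differing from the plate sample mean at a set confidence after two filtering rounds, in either direction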;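 note: slope of fluorescence scaled to starting intensity during 10 to 20 s after thallium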
KCNQ1 inh valid = KCNQ1 potassium channel inhibitors, confirmation, cell-based, Tl flux, duplicate. shares compounds with KCNQ1 block. KCNQ1 cell line, FluxOR thallium flux fluorescence. inhibition, % at 10 µM. 1,600 compounds, 93% hits;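 active = primary screen active, with duplicate mean exceeding buffer control mean plus 3 SD of buffer wells, cut at about 28% in these data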;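 note: 0% = buffer control ratio and 100% = XE991 inhibitor control ratio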
CHO KCNQ1 ctr = thallium flux effects in parental CHO cells, counter-screen for KCNQ1 inhibitor project, cell-based, Tl flux. shares compounds with KCNQ1 block. parental CHO-K1, FluxOR thallium flux fluorescence ratio; hits give low values; zero means no signal rise above baseline. fluorescence ratio (Tl flux) at 10 µM. 1,600 compounds, 21% hits. AID 588366, 2011;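 active = mean of duplicate thallium-flux fluorescence ratios in parental host cells more than 5 SD below the buffer control mean, cut at about 0.38 in these data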;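 note: ratio is peak minus minimum fluorescence divided by baseline fluorescence; actives read low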
KCNQ1 APC inh = KCNQ1 channel inhibitors, confirmation, orthogonal assay, cell-based, automated electrophysiology; shares compounds with KCNQ1 block; KCNQ1-CHO cells, automated patch clamp current; calls only at 10 µM; 490 compounds, 20% hits; AID 624120, 2012;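 active = KCNQ1 current drop exceeding 3 SD of negative control wells, seen in both duplicate runs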;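 note: steady state current during a 2 s step from -80 to +40 mV; negative values mean current inhibition and positive values mean potentiation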
KCNQ2 spec = KCNQ2 channel inhibition, selectivity assay for KCNQ1 inhibitor project, cell-based; shares compounds with KCNQ1 block; KCNQ2 cells, FluxOR thallium flux fluorescence; inhibition, % at 10 µM; 1,600 compounds, 71% hits; AID 651746, 2012;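 active = mean percent inhibition of the KCNQ2 thallium signal more than 5 SD above the buffer-only control wells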;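 note: KCNQ2 expressed in CHO cells; 0% = buffer control wells and 100% = XE-991 inhibitor control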
KCNQ1 KCNE1 spec = KCNQ1/KCNE1 channel inhibition, selectivity assay for KCNQ1 inhibitor project, CHO-K1 cells, thallium flux, FluxOR; shares compounds with KCNQ1 block; FluxOR thallium flux fluorescence; inhibition, % at 10 µM; 1,600 compounds, 77% hits; AID 652147, 2013;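 active = mean percent inhibition of duplicate wells above the buffer-only control mean plus 3 SD of those controls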;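 note: 0% = buffer only wells and 100% = XE-991 inhibitor control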
KCNK9 inh conf = KCNK9 potassium channel inhibitors, confirmation, HEK293 cells, thallium flux, duplicate; shares compounds with KCNK9 inh; FluxOR thallium flux fluorescence; inhibition, % at 10 µM; 4,900 compounds, 43% hits;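 active = thallium signal inhibited by more than 5 SD of the compound-free buffer control wells, on both duplicate plates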;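 note: 0% = assay buffer control wells without compound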
Kir2-1 spec = mouse Kir2.1 channel inhibition, confirmation, selectivity assay for KCNK9 modulator project, cell-based, HEK293, thallium flux. shares compounds with KCNK9 inh. Kir2.1 cells, FluxOR thallium flux fluorescence. 4,900 compounds, 4% hits. inhibition, % at 10 µM;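 active = thallium signal drop more than 5 SD beyond the mean of the no-compound control wells, seen in both duplicate plates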;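 note: signal is fluorescence rise after thallium addition divided by baseline fluorescence; plate controls were assay buffer only for no effect and full block by chlorpromazine control for full effect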
KCNK9 uninduced = thallium flux in non-induced HEK293 cells, confirmation, counter-screen for KCNK9 inhibitor project, cell-based, second counter screen, non-induced KCNK9-HEK293. FluxOR thallium flux. inhibition, % at 10 µM. 4,900 compounds, 40% hits. shares compounds with KCNK9 inh;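 active = thallium signal drop beyond 5 SD of the untreated control mean, on both duplicate plates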;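 note: plate controls were buffer only IC0 wells for no effect and SID17386958 at its maximal inhibitory level for full effect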
* = called active by the depositor; i = inactive; / = no result given. Hits are enriched below; roughly 4.1% of the tested compounds scored in any of these assays.

SMILES | KCNK9 inh | hERG rescue | KCNQ1 block | KCNQ1 act | KCNK3 inh | KCC2 mod | KCNQ1 inh valid | CHO KCNQ1 ctr | KCNQ2 spec | KCNQ1 KCNE1 spec | KCNK9 inh conf | Kir2-1 spec | KCNK9 uninduced | others
C=CCN1C(=O)c2ccc(C(=O)N(CC)CC(=O)Nc3ccc(OC)cc3)cc2C1=O | i | -12.7 | i | i | i | / | / | / | / | / | / | / | /
COc1ccccc1NC(=O)C1CCCN(S(=O)(=O)c2ccc3c(c2)CC(C)N3C(C)=O)C1 (configuration not stated) | i | -7.7 | i | i | i | / | / | / | / | / | / | / | /
C=CCSc1nnc(C)c(/C=C/Nc2ccc(Cl)cc2)n1 | -10.6* | -11.7 | 8* | i | i | -0.79 | 73.0* | 0.335* | 105.7%* | 97.5%* | 30.5%* | i | 55.5%*
O=C1C=C(c2ccccc2)C(c2ccccc2)C1O (configuration not stated) | / | / | / | / | i | / | / | / | / | / | / | / | /
Cc1ccc(NC2C(=O)NC(=O)NC2=O)cc1 | / | / | / | / | i | / | / | / | / | / | / | / | /
Clc1ccc(C(c2nnnn2CCc2ccccc2)N2CCSCC2)cc1 (configuration not stated) | -14.1* | 0.9 | 7* | i | i | -1.59 | 116.0* | 0.419 | 105.7%* | 82.0%* | 56.0%* | i | 45.5%* | KCNQ1 APC inh=i
CC(Cc1cccs1)NC(=S)Nc1ccc(Cl)cc1 (configuration not stated) | -10.4* | -21.4 | 8* | i | i | -2.06 | 50.0* | 0.49 | 67.3%* | 65.5%* | 37.5%* | i | i
Cc1ccc(C(=O)Nc2ccccc2C(=O)NCc2ccco2)cc1S(=O)(=O)N1CCCCC1 | i | -29.6 | i | i | i | 1.49 | / | / | / | / | i | i | i
CCOC(=O)Nc1nnc(-c2ccccc2OC)s1 | i | -3.9 | i | i | i | 0.162 | / | / | / | / | / | / | /
COc1ccc(-c2onc(C)c2-c2cnn(-c3ccccc3)c2)c(O)c1C | i | -9.9 | 6* | i | i | -0.168 | 44.0* | 0.404 | 115.3%* | 39.0%* | i | i | i

Bioassay records from PubChem.
